According to ChEMBL document CHEMBL1212928, “Synthesis and resolution of cis-(+/-)-methyl (1R,2S/1S,2R)-2-[(4-hydroxy-4-phenylpiperidin-1-yl)methyl]-1-(4-methylphenyl)cyclopropanecarboxylate [(+/-)-PPCC)]: new sigma receptor ligands with neuroprotective effect” (J Med Chem, 2010):
Activity calls are given as the source filed them. The rule behind the calls is not given here.

Legend:
[1] = Neuroprotective activity against glutamate-induced transglutaminase-2 expression albino rat astrocytes assessed as reduction in transglutaminase level at 25 uM by immunoblotting; type: functional, cell-based; conditions: Astrocyte
Outline: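 Primary rat neocortical astroglial cultures at 14 DIV, about 90-95% GFAP-positive. Exposed for 24 h to ligand at 25 μM, with or without glutamate at 500 μM. TG2 expression was measured by immunoblot with densitometry and compared against control and glutamate-alone cultures.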

[2] = tested on: Astrocyte; test: Neuroprotective activity against glutamate-induced ROS production in albino rat astrocytes assessed as dichlorofluresceine produced per gram of protein per 30 mins at 25 uM by spectrofluorimetry (RVb = 4.45 +/- 0.51 nmol); type: functional
[3] = tested on: Astrocyte; test: Neuroprotective activity against glutamate-induced GSH depletion in rat astrocytes assessed as GSH level at 25 uM measured per gram of protein by spectrofluorimetry (RVb = 9.08 +/- 0.9 […]); type: functional
[4] = species: Cavia porcellus; test: (§1) Displacement of [3H]-DTG from sigma2 opioid receptor by liquid scintillation counting
[5] = tested on: Rattus norvegicus; test: Analgesic activity in Sprague-Dawley rat assessed as reduction in (-)-U50,488H-induced tail flick latency at 1 mg/kg, sc pretreated 30 mins prior to (-)-U50,488H challenge; type: functional, organism-based; set-up: dose 1 mg/kg
Outline: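 Rat tail-flick test. Ligand given systemically at 1 mg/kg sc as a pretreatment before a KOP agonist. Tail-flick latency was followed over the observation period, with basal latency also recorded.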

[6] = target: Sigma non-opioid intracellular receptor 1 (Cavia porcellus, UniProt Q60492); test: Displacement of [3H](+)-pentazocine from guinea pig sigma1 opioid receptor by liquid scintillation counting
Sequence of Sigma non-opioid intracellular receptor 1 (Q60492 whole entry): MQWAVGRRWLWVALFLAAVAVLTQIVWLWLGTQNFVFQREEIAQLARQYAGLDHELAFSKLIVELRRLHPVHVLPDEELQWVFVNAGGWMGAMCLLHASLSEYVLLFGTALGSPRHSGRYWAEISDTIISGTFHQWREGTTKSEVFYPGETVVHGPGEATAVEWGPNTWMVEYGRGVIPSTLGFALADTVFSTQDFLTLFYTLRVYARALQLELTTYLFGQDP

[7] = as §1; set-up: species or system Cavia porcellus

| Compound | Activity [1] | Activity [2] | Activity [3] | Activity [4] | Activity [5] | Ki [6] | Ki [7] |
| --- | --- | --- | --- | --- | --- | --- | --- |
| CC[C@H]1C[C@H]2C[C@H]3c4[nH]c5ccc(OC)cc5c4CCN(C2)[C@@H]13 [IBOGAINE] | inactive | 5.82 nmol | 7.95 nmol | – | – | – | – |
| COC(=O)[C@@]1(c2ccc(C)cc2)C[C@H]1CN1CCC(O)(c2ccccc2)CC1 | inactive | 3.67 nmol | 14.87 nmol | 103 nM | Active | 13 nM | – |
| CC(C)=CCN1CC[C@]2(C)c3cc(O)ccc3C[C@H]1[C@H]2C [(+)-PENTAZOCINE] | Active | 3.46 nmol | 14.15 nmol | – | – | – | – |
| COC(=O)C1(c2ccc(C)cc2)CC1CN1CCC(O)(c2ccccc2)CC1 (racemic) | inactive | 5.51 nmol | 8.05 nmol | – | – | 1.8 nM | 20.8 nM |
| COC(=O)[C@]1(c2ccc(C)cc2)C[C@@H]1CN1CCC(O)(c2ccccc2)CC1 | Active | 3.05 nmol | 13.44 nmol | – | – | 1.9 nM | 50.2 nM |
